CHRM4 agonist = human M4 muscarinic receptor agonists, primary screen, CHO-K1 cells, Fluo-8 calcium fluorescence. activation, % at 3 µM. actives 0.14% (n = 360,000). CHO-K1 hM4/Gqi5; vehicle 0%, full acetylcholine response 100%. Muscarinic acetylcholine receptor M4 (Homo sapiens), P08173;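 active = activation above the run mean over all test wells plus 3 SD, cut at about 32% in these data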;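 also: peak over basal fluorescence ratio per well then scaled between controls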
Target sequence (P08173 whole entry, looked up): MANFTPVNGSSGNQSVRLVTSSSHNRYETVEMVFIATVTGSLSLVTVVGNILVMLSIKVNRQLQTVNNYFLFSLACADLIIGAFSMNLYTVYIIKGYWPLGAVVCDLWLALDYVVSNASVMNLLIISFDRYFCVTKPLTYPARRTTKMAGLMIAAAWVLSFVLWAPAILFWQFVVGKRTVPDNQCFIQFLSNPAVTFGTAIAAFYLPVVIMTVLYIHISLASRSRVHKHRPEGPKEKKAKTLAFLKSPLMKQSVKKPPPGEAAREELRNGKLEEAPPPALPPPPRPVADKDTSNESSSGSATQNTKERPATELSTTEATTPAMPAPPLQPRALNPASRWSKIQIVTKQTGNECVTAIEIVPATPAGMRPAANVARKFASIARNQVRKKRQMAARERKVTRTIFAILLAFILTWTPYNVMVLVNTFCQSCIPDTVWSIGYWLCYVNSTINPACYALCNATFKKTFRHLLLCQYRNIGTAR
M4 PAM = human M4 muscarinic receptor positive allosteric modulators, primary screen, CHO-K1 cells, Fluo-8 calcium fluorescence. CHO-K1 hM4/Gqi5, ACh EC20; 0% = ACh EC20, 100% = maximal ACh. activation, % at 3 µM. actives 0.4% (n = 360,000). AID 624126, 2012;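 active = activation above its plate's cutoff, the mean activation of sample wells plus 3 SD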
M5 PAM = human M5 muscarinic receptor positive allosteric modulators, primary screen, CHO-K1 cells, Fluo-8 calcium fluorescence | Muscarinic acetylcholine receptor M5 (Homo sapiens), P08912 | CHO-K1 hM5, ACh EC20 PAM; 0% = ACh EC20, 100% = ACh EC100 | activation, % at 3 µM | actives 0.3% (n = 360,000) | AID 624038, 2012;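 active = activation above the run cutoff, the mean activation of all test compounds plus 3 SD, cut at about 18% in these data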
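Test system: CHO-K1 hM5 cells / Doses: single-point, 3 µM nominal / Times: Post-acetylcholine fluorescence recording 140 s / Technique: Fluo-8 calcium fluorescence / Measure: Max/basal fluorescence ratio as % of EC20–EC100 ACh window / Benchmarks: low control EC20 acetylcholine (0%), high control EC100 acetylcholine (100%) / Replicates: one well per compound, no replicates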
CHRM5 agonist = human M5 muscarinic receptor agonists, primary screen, CHO-K1 cells, Fluo-8 calcium fluorescence | CHO-K1 hM5 cells; 0% DMSO wells, 100% maximal acetylcholine response | activation, % at 3 µM | actives 0.19% (n = 360,000) | AID 624037, 2012;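 active = activation above the run's mean over test compounds plus 3 SD, cut at about 23% in these data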;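 also: signal is peak over basal fluorescence ratio across the kinetic read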
CHRM4 antagonist = human M4 muscarinic receptor antagonists, primary screen, CHO cells, Fluo-8 calcium fluorescence; Muscarinic acetylcholine receptor M4 (Homo sapiens), P08173; inhibition, % at 3 µM; AID 624125, 2012; actives 0.73% (n = 360,000); CHO-hM4 cells, ACh EC80;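 active = inhibition above its plate's cutoff, the mean inhibition of sample wells plus 3 SD, cut at about 27% in these data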
CHRM5 antagonist = human M5 muscarinic receptor antagonists, primary screen, CHO cells, Fluo-8 calcium fluorescence | CHO-hM5 cells, ACh EC80 | actives 0.59% (n = 360,000) | inhibition, % at 3 µM | Muscarinic acetylcholine receptor M5 (Homo sapiens), P08912 | AID 624040, 2012;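 active = inhibition above a per-plate cutoff, the mean of that plate's test compounds plus 3 SD, cut at about 27% in these data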
Each line names hits and unclear results; the compound was inactive in the other large screens; ! = not active in a repeat. In the library only some 1.9% were active in any assay of this set; here they are far more common.

CCSC1=C(C#N)C(c2ccccc2Cl)C(C(=O)c2cccs2)C(O)(C(F)(F)F)N1 (stereo not drawn)	none
Cc1occc1C(=O)Nc1c(F)c(F)c(F)c(F)c1F	M5 PAM 18
O=C1N[C@H](Cc2ccccc2)COC(=O)[C@H](Cc2ccc(F)cc2)C/C=C\C[C@@H]1CC(=O)N(CCO)Cc1ccccc1	none
CCOC(=O)c1ccc(NC(=O)CCCN2C(=O)NC3(CCCC3)C2=O)cc1	none
CN(C)CC/C=C1\c2ccccc2Sc2ccc(Cl)cc21	CHRM4 antagonist 98, CHRM5 antagonist 100
CCN(CC)CCNC(=O)c1ccc(NC(=O)c2cn(-c3ccc(F)cc3)nc2-c2cccc(OC)c2)cc1	CHRM4 antagonist 48, CHRM5 antagonist 67
O=C(O)c1ccc(NS(=O)(=O)c2ccc(Cl)c(C(=O)Nc3ccccc3)c2)cc1	none
COc1ccc(Cl)cc1C(=O)NCC(c1ccco1)N1CCCC1 (stereo not drawn)	none
CCOc1ccc(OCCSc2nc3ccccc3[nH]2)cc1	none
Oc1ccc2c(c1)OCC1(O)Cc3cc(O)c(O)cc3C21 (stereo not drawn)	CHRM4 agonist 52
COCCNC(=O)/C(C#N)=C/c1c(N2CCCCCC2)nc2ccccn2c1=O	CHRM4 antagonist 98.7
O=C(NCCC1CCCCN1S(=O)(=O)c1ccc(F)cc1)C(=O)Nc1ccccc1 (stereo not drawn)	none
CC(Sc1nnc(C2CC2)n1-c1ccccc1)C(=O)N1CCNC1=O (stereo not drawn)	M4 PAM 22.9
NC(Cc1ccc(C(F)(F)F)cc1)c1csc(NC(=O)NCCc2ccccc2)n1 (stereo not drawn)	CHRM4 agonist 39, CHRM4 antagonist 41
CCOc1ccccc1NC(=O)c1cc(C(=O)Nc2ccccc2OCC)cc(N2C(=O)CCC2=O)c1	CHRM5 antagonist 29
CCCN1CCC(=O)N(CCSc2ccc(C)cc2)CC1	none
CCc1nc2ccc(C(=O)N3CCN(C(=O)c4ccco4)CC3)cn2c1N(C)C(=O)Nc1ccccc1OC	none
COCCCN(C(=O)c1ccccc1)c1nc(-c2ccc(OC)cc2)cs1	none
CCN(CC(=O)Nc1ccccc1C(F)(F)F)C(=O)CSCC(=O)Nc1cc(C)on1	M4 PAM 23
CCN(C(=O)CC(C)C)c1nnc(Cn2nnc3ccccc32)s1	none
CCCc1nc2c3ccccc3ccn2c1Cc1ccccc1	CHRM5 antagonist 28.0
Cc1sc2ncnc(N3CCC(C(=O)Nc4ccc(Br)cc4Br)CC3)c2c1C	M4 PAM 22
Cc1ccc([N+](=O)[O-])c(OCCN2CCCCCC2)c1	none
Cc1cccc(OC(=O)NCCOC(=O)N(O)c2ccc(Cl)cc2)c1	CHRM5 antagonist 32
COc1ccc(OC)c(N(CC(=O)N2CCCC2)S(C)(=O)=O)c1	none
CCOC(=O)c1cnc2c(C)cccc2c1Nc1cccc(C(=O)O)c1	CHRM4 antagonist 29.8
COc1ccc(N=Cc2oc3ccc4ccccc4c3c2O)cc1	CHRM5 agonist 47
CCN(CC)CCNC(=O)c1ccc(NC(=O)c2cccc(S(=O)(=O)N3c4ccccc4CC3C)c2)cc1 (stereo not drawn)	CHRM4 antagonist 97.1, CHRM5 antagonist 98.3
O=C(COC(=O)CNC(=O)c1ccc(Br)o1)Nc1ccc2c(c1)OCCO2	none
CC(C)(C)OC(=O)NC1CC2CCCC(C1)N2Cc1ccccc1 (stereo not drawn)	CHRM4 antagonist 83
O=C(Nc1c[nH]c(=O)[nH]c1=O)c1cc([N+](=O)[O-])cc([N+](=O)[O-])c1	none
COc1cc(C(O)c2nc(-c3ccc(F)cc3OC)cs2)ccc1F (stereo not drawn)	none
CC1CCN(C(=O)C2CCN(S(=O)(=O)c3ccc(-n4cnnn4)cc3)CC2)CC1	none
COCCN(C(=O)COC(=O)Cc1c[nH]c2ccccc12)c1c(N)n(Cc2ccccc2)c(=O)[nH]c1=O	none
CN(C(=O)CSc1nnc(-c2ccccc2F)n1N)C1CCCCC1	none
O=S(=O)(/N=C(\c1ccc(F)cc1)N1CCOCC1)c1ccccc1	none
O=[N+]([O-])c1ccccc1C=NNc1ccccc1	none
CCN1CCN(CCn2c(=S)[nH]c3ccccc3c2=O)CC1	CHRM5 antagonist 73.2
C=C1CC2C(CCC3(C)C2CCC3(O)C(C)=O)C2(C)CCC(=O)C=C12 (stereo not drawn)	none
Cc1ccn2cc(CNS(=O)(=O)c3ccc4ccccc4c3)nc2c1	CHRM4 antagonist 99.2
CCC(C)Sc1nnc(NC(=O)c2ccco2)s1 (stereo not drawn)	none
CCN(CC(=O)Nc1ccc(OC)cc1)C(=O)CN1C(=O)NC(C)(c2ccc3ccccc3c2)C1=O (stereo not drawn)	CHRM5 antagonist 32
CC12CCC(C(S(=O)(=O)Nc3ccccc3)C1=O)C2(C)C (stereo not drawn)	none
CC(=O)Nc1ccc(C(=O)OCCc2ccccc2)cc1	none
Cc1nn(CCOc2ccccc2)c(=O)n1-c1c(F)cccc1F	M4 PAM 32, CHRM4 antagonist 31
C[N+]1(C)CC[C@H](OC(=O)[C@@](O)(c2ccccc2)C2CCCC2)C1	CHRM4 antagonist 99, CHRM5 antagonist 99
Cc1nc2ccccc2cc1OCc1ccccc1	none
COC(=O)CN(C)C(=O)c1ccccc1OC1CCN(S(C)(=O)=O)CC1	none
CN1CCc2cccc3c2[C@H]1Cc1ccc(O)c(O)c1-3	CHRM4 antagonist 81.3!
Cn1c(SCc2nc3ccccc3[nH]2)nnc1-c1cnccn1	M5 PAM 19
CC1=C(C(=O)OCC2CCCO2)C(c2ccncc2)C2=C(CCCC2=O)N1 (stereo not drawn)	none
CCC(C)C(NC(=O)CCC(=O)OCC(=O)[C@@]1(O)CCC2[C@@H]3CCC4=CC(=O)C=C[C@]4(C)C3[C@@H](O)C[C@@]21C)C(=O)O (stereo partly drawn)	none
COc1ccc(C(=O)/C=C/Nc2ccc(S(=O)(=O)Nc3cc(OC)nc(OC)n3)cc2)c(OC)c1	none
C/C(=N\NC(=O)C1(C)CC1(Br)Br)c1cccc(NC(=O)c2ccc(C)o2)c1 (stereo not drawn)	none
CCCCC(=O)N(C)c1c(CC)nc2c(OCc3cc(Cl)cc(Cl)c3)cccn12	none
Nc1c(C(=O)c2ccccc2)sc2nsc(SCCN3CCCC3)c12	CHRM5 agonist 32
